# Where “and” joins values, the source holds several entries; their conditions need not be identical. Identical values can stand only once.
# Tested on: HEK-293T
# Test: Multiplex assay against HEK293T
# Format: toxicity, cell-based
# Settings: human
# How it was run: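 On a CQ1 microscope at 37°C and 5% CO2, live cells were imaged after compound addition. They had been stained at seeding with Hoechst33342, BioTracker Green Microtubule Cytoskeleton Dye, MitoTracker Red and Annexin V Alexa Fluor 680. CellPathfinder machine-learning gating assigned cells to Hoechst high-intensity objects or normal cells, normal cells to healthy, pyknosed or fragmented nuclei, and pyknosed cells to mitotic or apoptotic. Tubulin, mitochondrial-mass and membrane-permeability phenotypes are per cents of healthy-nucleus cells.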
# [1] = 12 h, 1 µM, compound concentration 1 uM
# [2] = 12 h, 10 µM, compound concentration 10 uM
# [3] = 24 h, 1 µM, compound concentration 1 uM
# [4] = 24 h, 10 µM, compound concentration 10 uM
# [5] = 48 h, 1 µM, compound concentration 1 uM
# [6] = 48 h, 10 µM, compound concentration 10 uM
smiles,measurement,setting,value
CCCCC(=O)N(Cc1ccc(-c2ccccc2-c2nnn[nH]2)cc1)[C@H](C(=O)O)C(C)C,Population Apoptotic (%),[1],44% and 40%
same,Population Fragmented Nuclei (%),[1],7% and 6%
same,Population Healthy Nuclei (%),[1],80% and 74%
same,Population Hoechst High Intensity Objects (%),[1],9% and 11%
same,Population Membrane Permeable-Phenotype (%),[1],0%
same,Population Mitochondria Different-Phenotype (%),[1],36% and 49%
same,Population Mitotic Cells (%),[1],55% and 59%
same,Population Normal (%),[1],90% and 88%
same,Population Pyknosed Nuclei (%),[1],12% and 18%
same,Population Tubulin-Different-Phenotype (%),[1],16% and 21%
same,Total Cell Count,[1],469 and 290
same,Population Apoptotic (%),[2],21% and 51%
same,Population Fragmented Nuclei (%),[2],7% and 5%
same,Population Healthy Nuclei (%),[2],83% and 81%
same,Population Hoechst High Intensity Objects (%),[2],5% and 10%
same,Population Membrane Permeable-Phenotype (%),[2],0%
same,Population Mitochondria Different-Phenotype (%),[2],30% and 63%
same,Population Mitotic Cells (%),[2],78% and 48%
same,Population Normal (%),[2],94% and 89%
same,Population Pyknosed Nuclei (%),[2],8% and 13%
same,Population Tubulin-Different-Phenotype (%),[2],19%
same,Total Cell Count,[2],507 and 310
same,Population Apoptotic (%),[3],30% and 32%
same,Population Fragmented Nuclei (%),[3],11% and 9%
same,Population Healthy Nuclei (%),[3],78% and 82%
same,Population Hoechst High Intensity Objects (%),[3],5% and 6%
same,Population Membrane Permeable-Phenotype (%),[3],0%
same,Population Mitochondria Different-Phenotype (%),[3],21% and 26%
same,Population Mitotic Cells (%),[3],70% and 67%
same,Population Normal (%),[3],94% and 93%
same,Population Pyknosed Nuclei (%),[3],10% and 8%
same,Population Tubulin-Different-Phenotype (%),[3],12%
same,Total Cell Count,[3],630 and 429
same,Population Apoptotic (%),[4],20% and 35%
same,Population Fragmented Nuclei (%),[4],9%
same,Population Healthy Nuclei (%),[4],82%
same,Population Hoechst High Intensity Objects (%),[4],5% and 7%
same,Population Membrane Permeable-Phenotype (%),[4],0%
same,Population Mitochondria Different-Phenotype (%),[4],19% and 30%
same,Population Mitotic Cells (%),[4],79% and 64%
same,Population Normal (%),[4],94% and 92%
same,Population Pyknosed Nuclei (%),[4],7%
same,Population Tubulin-Different-Phenotype (%),[4],11% and 13%
same,Total Cell Count,[4],663 and 420
same,Population Apoptotic (%),[5],18% and 19%
same,Population Fragmented Nuclei (%),[5],13% and 14%
same,Population Healthy Nuclei (%),[5],80% and 79%
same,Population Hoechst High Intensity Objects (%),[5],2% and 3%
same,Population Membrane Permeable-Phenotype (%),[5],1% and 0%
same,Population Mitochondria Different-Phenotype (%),[5],12% and 16%
same,Population Mitotic Cells (%),[5],81% and 80%
same,Population Normal (%),[5],97% and 96%
same,Population Pyknosed Nuclei (%),[5],5% and 6%
same,Population Tubulin-Different-Phenotype (%),[5],7% and 9%
same,Total Cell Count,[5],1024 and 653
same,Population Apoptotic (%),[6],14% and 15%
same,Population Fragmented Nuclei (%),[6],14%
same,Population Healthy Nuclei (%),[6],81% and 78%
same,Population Hoechst High Intensity Objects (%),[6],1% and 2%
same,Population Membrane Permeable-Phenotype (%),[6],2% and 0%
same,Population Mitochondria Different-Phenotype (%),[6],8% and 17%
same,Population Mitotic Cells (%),[6],85% and 84%
same,Population Normal (%),[6],98% and 97%
same,Population Pyknosed Nuclei (%),[6],3% and 7%
same,Population Tubulin-Different-Phenotype (%),[6],8%
same,Total Cell Count,[6],1205 and 623

# Source: ChEMBL document CHEMBL5724801, “EUbOPEN Chemogenomics Library - Multiplex” (2024)
